Active and inactive are the calls of the source. No cut-off for these calls is given here.
How the values were obtained:
HeLa [1] = assay: cells; assay type: functional, cell-based; settings: Homo sapiens, 24 h
HeLa [2] = assay: Induction of apoptosis in human HeLa cells assessed as chromosomal condensation at 25 uM after 24 hrs using Hoechst staining method; assay type: functional, cell-based
Outline: (§1)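 HeLa cells at 1 × 10⁴ cells/well in 96-well plates, in three replicates, were treated and incubated overnight at 37 °C. Cells were washed twice with PBS and fixed in 4% paraformaldehyde in PBS for one day. They were stained with 1 µg/mL Hoechst 33342 for 20 min at room temperature. Nuclei were imaged by fluorescence microscopy at 360/470 nm excitation/emission.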

HeLa [3] = assay: Induction of apoptosis in human HeLa cells assessed as chromosomal fragmentation at 25 uM after 24 hrs using Hoechst staining method; assay type: functional, cell-based
Outline: as §1

HeLa [4] = assay: Induction of apoptosis in human HeLa cells assessed as formation of apoptotic bodies at 25 uM after 24 hrs using Hoechst staining method; assay type: functional, cell-based
Outline: as §1

HeLa [5] = assay: Induction of apoptosis in human HeLa cells assessed as margination of chromation into horseshoe shaped structure at 25 uM after 24 hrs using Hoechst staining method; assay type: functional, cell-based
Outline: as §1

HeLa [6] = assay: Induction of apoptosis in human HeLa cells assessed as blebbing of cellular membrane at 25 uM after 24 hrs using Hoechst staining method; assay type: functional, cell-based; settings: in the assay text read “by phase contrast microscopy” for “using Hoechst staining method”
Outline: (§2)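 HeLa cells (ATCC) were grown in DMEM with 10% heat-inactivated FBS plus penicillin/streptomycin at 37 °C under 5% CO₂. Cells at 1 × 10⁵/well were exposed to compound for 24 h. Morphology changes were then examined by phase-contrast light microscopy against untreated cells.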

HeLa [7] = assay: Induction of apoptosis in human HeLa cells assessed as cytoplasm content release at 25 uM after 24 hrs using Hoechst staining method; assay type: functional, cell-based; settings: in the assay text read “by phase contrast microscopy” for “using Hoechst staining method”
Outline: as §2

HeLa [8] = assay: Induction of apoptosis in human HeLa cells assessed as deformed nucleus/cytoplasm consistency at 25 uM after 24 hrs using Hoechst staining method; assay type: functional, cell-based
Outline: as §1

HeLa [9] = assay: Induction of apoptosis in human HeLa cells assessed as fragmentation of nucleus at 25 uM after 24 hrs using Hoechst staining method; assay type: functional, cell-based
Outline: as §1

HeLa [10] = assay: Induction of apoptosis in human HeLa cells assessed as cell membrane rupture at 25 uM after 24 hrs using Hoechst staining method; assay type: functional, cell-based; settings: in the assay text read “by phase contrast microscopy” for “using Hoechst staining method”
Outline: as §2

HeLa [11] = assay: Ratio of camptothecin IC50 to compound IC50 for human HeLa cells; assay type: functional

With CO/N=C1\C[C@@H](c2ccc(Cl)cc2)N(C)[C@@H](c2ccc(Cl)cc2)[C@@H]1C the IC50 (HeLa [1]) was 36.3 µM.
In the case of COc1cc([C@@H]2c3cc4c(cc3[C@@H](O[C@@H]3O[C@@H]5CO[C@@H](C)O[C@H]5[C@H](O)[C@H]3O)[C@H]3COC(=O)[C@H]23)OCO4)cc(OC)c1O [ETOPOSIDE], the IC50 (HeLa [1]) is reported as 23.3 µM.
CO/N=C1\C[C@@H](c2ccc(OC)cc2)N(C)[C@@H](c2ccc(OC)cc2)[C@@H]1C gave an IC50 (HeLa [1]) of 80.6 µM.
CO/N=C1/[C@@H](C)[C@H](c2ccc(C)cc2)N[C@H](c2ccc(C)cc2)[C@H]1C was tested, and the IC50 (HeLa [1]) was 54.9 µM.
With CO/N=C1\C[C@@H](c2ccc(Br)cc2)N[C@@H](c2ccc(Br)cc2)[C@@H]1C (relative stereo) the Activity (HeLa [2]) was “Active”, the Activity (HeLa [3]) was “Active” and the Activity (HeLa [4]) was “Active”. For the same molecule, the Activity (HeLa [5]) was “Active”, the IC50 (HeLa [1]) was 25 µM and the Activity (HeLa [6]) was “Active”. The Activity (HeLa [7]) was “Active”, the Activity (HeLa [8]) was “Active” and the Activity (HeLa [9]) was “Active”. For the same molecule, the Activity (HeLa [10]) was “Active” and the “Ratio IC50” value (HeLa [11]) was 3.
CO/N=C1\C[C@@H](c2ccc(OC)cc2)N[C@@H](c2ccc(OC)cc2)[C@@H]1C gave an IC50 (HeLa [1]) of 154 µM.
Work on CCOc1ccc([C@H]2N[C@@H](c3ccc(OCC)cc3)[C@H](C)/C(=N/OC)[C@@H]2C)cc1 yielded an IC50 (HeLa [1]) of 98 µM.
CO/N=C1\C[C@@H](c2ccc(C)cc2)N(C)[C@@H](c2ccc(C)cc2)[C@@H]1C was tested, and the IC50 (HeLa [1]) was 47.7 µM.
With CC[C@@]1(O)C(=O)OCc2c1cc1n(c2=O)Cc2cc3ccccc3nc2-1 [CAMPTOTHECIN] the IC50 (HeLa [1]) was 8.93 µM.
With CO/N=C1/[C@@H](C)[C@H](c2cccc(F)c2)N[C@H](c2cccc(F)c2)[C@H]1C the IC50 (HeLa [1]) was 37.9 µM.
For CO/N=C1\C[C@@H](c2ccc(F)cc2)N[C@@H](c2ccc(F)cc2)[C@@H]1C, the IC50 (HeLa [1]) was 49.2 µM.
For CO/N=C1\C[C@@H](c2cccc(F)c2)N[C@@H](c2cccc(F)c2)[C@@H]1C, the IC50 (HeLa [1]) was 38.4 µM.
With CO/N=C1\C[C@@H](c2ccccc2)N[C@@H](c2ccccc2)C1 (relative stereo) the IC50 (HeLa [1]) was 121 µM.
For CC[C@@H]1/C(=N/OC)C[C@@H](c2ccccc2)N[C@H]1c1ccccc1, the IC50 (HeLa [1]) was 57.3 µM.
With CO/N=C1\C[C@@H](c2ccc(Cl)cc2)N[C@@H](c2ccc(Cl)cc2)[C@@H]1C (relative stereo) the IC50 (HeLa [1]) was 49 µM.
Work on CO/N=C1/[C@@H](C)[C@H](c2ccc(C(C)C)cc2)N[C@H](c2ccc(C(C)C)cc2)[C@H]1C yielded an IC50 (HeLa [1]) of 51 µM.
With CO/N=C1\C[C@@H](c2ccccc2)N[C@@H](c2ccccc2)[C@@H]1C (relative stereo) the IC50 (HeLa [1]) was 113 µM.
For CO/N=C1\C[C@@H](c2ccc(C)cc2)N[C@@H](c2ccc(C)cc2)[C@@H]1C, the IC50 (HeLa [1]) was 81.6 µM.
With CC[C@@H]1/C(=N/OC)C[C@@H](c2ccccc2)N(C)[C@H]1c1ccccc1 the IC50 (HeLa [1]) was 41.7 µM.
With CO/N=C1/[C@@H](C)[C@H](c2ccc(OC)cc2)N[C@H](c2ccc(OC)cc2)[C@H]1C the IC50 (HeLa [1]) was 93.9 µM.
In the case of CO/N=C1\C[C@@H](c2ccc(F)cc2)N(C)[C@@H](c2ccc(F)cc2)[C@@H]1C, the IC50 (HeLa [1]) is reported as 40.7 µM.
CO/N=C1\C[C@@H](c2ccccc2)N[C@@H](c2ccccc2)[C@@H]1C(C)C was tested, and the IC50 (HeLa [1]) was 49.5 µM.
